In ChEMBL document CHEMBL4052702 (Bioorg Med Chem Lett, 2017):
Activity calls are given as the source filed them. The rule behind the calls is not given here.

Assays:
[1] = target: T1, Protein deacetylase HDAC6 (Homo sapiens) (UniProt Q9UBN7); experiment: Inhibition of HDAC6 in human U937 cells assessed as increase in acetylated-alpha-tubulin level incubated for 18 hrs by Western blot method; type: cell-based
T1 sequence (whole entry): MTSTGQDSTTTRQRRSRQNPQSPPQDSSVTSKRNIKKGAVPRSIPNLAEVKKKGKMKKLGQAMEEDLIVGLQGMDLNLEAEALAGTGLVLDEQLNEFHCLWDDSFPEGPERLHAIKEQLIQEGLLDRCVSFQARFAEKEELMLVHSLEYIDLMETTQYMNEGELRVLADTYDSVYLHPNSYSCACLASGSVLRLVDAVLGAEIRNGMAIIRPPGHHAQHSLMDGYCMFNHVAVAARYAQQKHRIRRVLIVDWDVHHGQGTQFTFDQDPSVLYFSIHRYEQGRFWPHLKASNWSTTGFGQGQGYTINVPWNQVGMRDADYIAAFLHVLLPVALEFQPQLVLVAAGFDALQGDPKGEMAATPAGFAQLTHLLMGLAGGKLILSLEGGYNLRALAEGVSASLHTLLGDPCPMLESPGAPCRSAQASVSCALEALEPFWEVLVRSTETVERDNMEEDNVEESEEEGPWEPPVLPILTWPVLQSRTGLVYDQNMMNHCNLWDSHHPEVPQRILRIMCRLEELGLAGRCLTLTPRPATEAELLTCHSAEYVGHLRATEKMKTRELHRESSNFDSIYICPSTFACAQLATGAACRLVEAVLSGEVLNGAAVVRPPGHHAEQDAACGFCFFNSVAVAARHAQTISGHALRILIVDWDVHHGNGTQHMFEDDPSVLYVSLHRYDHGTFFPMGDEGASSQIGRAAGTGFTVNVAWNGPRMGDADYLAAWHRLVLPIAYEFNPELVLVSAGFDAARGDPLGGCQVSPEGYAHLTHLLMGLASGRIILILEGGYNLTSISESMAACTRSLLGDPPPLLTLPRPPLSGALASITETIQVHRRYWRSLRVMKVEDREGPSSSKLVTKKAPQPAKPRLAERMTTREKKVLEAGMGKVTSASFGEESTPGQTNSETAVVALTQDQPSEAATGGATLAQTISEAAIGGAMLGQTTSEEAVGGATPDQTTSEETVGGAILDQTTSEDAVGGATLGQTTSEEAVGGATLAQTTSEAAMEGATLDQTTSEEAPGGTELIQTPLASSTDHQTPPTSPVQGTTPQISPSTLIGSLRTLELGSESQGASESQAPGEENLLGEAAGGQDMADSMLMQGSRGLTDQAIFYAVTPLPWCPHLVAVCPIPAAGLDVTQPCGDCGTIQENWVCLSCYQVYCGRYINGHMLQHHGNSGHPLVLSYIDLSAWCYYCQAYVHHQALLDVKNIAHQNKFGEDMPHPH
Summary of the method: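 U937 cells were treated with inhibitor at 10–40 µM, with 1% DMSO as vehicle control. Cells were then lysed, run on SDS-PAGE, transferred to PVDF and western-blotted for acetyl-Lys40 α-tubulin, with acetyl-Lys9 histone H3 as the class I marker. GAPDH was probed as a loading control, and trials were repeated.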

[2] = target: T2, Histone deacetylase 2 (Homo sapiens, UniProt Q92769); experiment: Inhibition of HDAC2 in human U937 cells assessed as increase in acetylated-histone H3 level at 10 to 40 uM incubated for 18 hrs by Western blot method; type: cell-based
T2 sequence (Q92769 whole entry): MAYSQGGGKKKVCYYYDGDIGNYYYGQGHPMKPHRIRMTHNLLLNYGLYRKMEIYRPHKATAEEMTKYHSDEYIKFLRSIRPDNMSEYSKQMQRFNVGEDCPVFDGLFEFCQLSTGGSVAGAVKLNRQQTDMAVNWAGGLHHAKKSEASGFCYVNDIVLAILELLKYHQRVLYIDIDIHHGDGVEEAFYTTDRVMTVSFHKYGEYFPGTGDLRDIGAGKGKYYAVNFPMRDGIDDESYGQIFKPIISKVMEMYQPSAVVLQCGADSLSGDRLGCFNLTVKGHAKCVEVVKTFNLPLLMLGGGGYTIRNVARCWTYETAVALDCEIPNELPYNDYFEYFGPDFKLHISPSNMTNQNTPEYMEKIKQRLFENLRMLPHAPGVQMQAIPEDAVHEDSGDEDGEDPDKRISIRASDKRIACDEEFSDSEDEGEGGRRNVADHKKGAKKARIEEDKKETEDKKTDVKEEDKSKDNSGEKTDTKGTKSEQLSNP
Summary of the method: (§1)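 U937 cells were treated with 10–40 µM compound, with a 1% DMSO vehicle control. Cells were then lysed and the lysates run on SDS-PAGE and transferred to PVDF. Blots were probed for histone H3 acetyl-Lys9, which reports class I HDAC (1, 2, 3) inhibition, with GAPDH as the loading control. Repeat trials were run.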

[3] = target: T3, Histone deacetylase 1 (Homo sapiens, UniProt Q13547); experiment: Inhibition of HDAC1 in human U937 cells assessed as increase in acetylated-histone H3 level at 10 to 40 uM incubated for 18 hrs by Western blot method; type: cell-based; summary of the method: as §1
T3 sequence (Q13547 whole entry): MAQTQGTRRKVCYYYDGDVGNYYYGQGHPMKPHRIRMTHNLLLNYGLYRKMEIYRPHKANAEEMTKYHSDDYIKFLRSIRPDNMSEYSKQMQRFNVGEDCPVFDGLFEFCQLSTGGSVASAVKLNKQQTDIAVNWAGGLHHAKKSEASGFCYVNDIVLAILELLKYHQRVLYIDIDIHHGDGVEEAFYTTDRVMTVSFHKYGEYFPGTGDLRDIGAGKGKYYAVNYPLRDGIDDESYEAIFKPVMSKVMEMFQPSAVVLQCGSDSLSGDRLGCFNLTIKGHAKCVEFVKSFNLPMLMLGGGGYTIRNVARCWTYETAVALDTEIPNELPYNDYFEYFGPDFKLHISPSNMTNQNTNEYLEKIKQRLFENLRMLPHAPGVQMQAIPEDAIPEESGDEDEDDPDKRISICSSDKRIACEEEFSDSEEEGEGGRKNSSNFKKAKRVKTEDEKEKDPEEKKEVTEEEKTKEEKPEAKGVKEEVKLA

[4] = target: T3, Histone deacetylase 1; experiment: Inhibition of HDAC1 (unknown origin) assessed as remaining enzyme activity at 0.25 uM by ELISA-based assay
Summary of the method: (§2)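 Isoform screen by ELISA-based HDAC activity assay against HDAC1, HDAC2, HDAC3 and HDAC6. Each analog was tested at one final concentration: 0.025, 0.125, 0.25 or 1.25 µM. Read-out is percent deacetylase activity remaining, given as the mean with standard error of at least two independent trials.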

[5] = target: T2, Histone deacetylase 2; experiment: Inhibition of HDAC2 (unknown origin) assessed as remaining enzyme activity at 0.25 uM by ELISA-based assay; summary of the method: as §2
[6] = organism: Homo sapiens; experiment: Inhibition of HDAC in human HeLa-S3 cells lysates assessed as remaining enzyme activity at 3 x 10^-6 M pre-incubated for 15 mins before HDAC-Glo I/II substrate addition and measured after 30 mins post substrate addition; type: cell-free
[7] = organism: Homo sapiens; experiment: Inhibition of HDAC in human HeLa-S3 cells lysates assessed as remaining enzyme activity at 7.5 x 10^-7 M pre-incubated for 15 mins before HDAC-Glo I/II substrate addition and measured after 30 mins post substrate addition; type: cell-free
[8] = organism: Homo sapiens; experiment: Inhibition of HDAC in human HeLa-S3 cells lysates assessed as remaining enzyme activity at 1.2 x 10^-5 M pre-incubated for 15 mins before HDAC-Glo I/II substrate addition and measured after 30 mins post substrate addition; type: cell-free
[9] = target: Histone deacetylase 3 (Homo sapiens, UniProt O15379); experiment: Inhibition of HDAC3 (unknown origin) assessed as remaining enzyme activity at 5 x 10^-7 M by ELISA-based assay
Histone deacetylase 3, sequence (O15379 whole entry): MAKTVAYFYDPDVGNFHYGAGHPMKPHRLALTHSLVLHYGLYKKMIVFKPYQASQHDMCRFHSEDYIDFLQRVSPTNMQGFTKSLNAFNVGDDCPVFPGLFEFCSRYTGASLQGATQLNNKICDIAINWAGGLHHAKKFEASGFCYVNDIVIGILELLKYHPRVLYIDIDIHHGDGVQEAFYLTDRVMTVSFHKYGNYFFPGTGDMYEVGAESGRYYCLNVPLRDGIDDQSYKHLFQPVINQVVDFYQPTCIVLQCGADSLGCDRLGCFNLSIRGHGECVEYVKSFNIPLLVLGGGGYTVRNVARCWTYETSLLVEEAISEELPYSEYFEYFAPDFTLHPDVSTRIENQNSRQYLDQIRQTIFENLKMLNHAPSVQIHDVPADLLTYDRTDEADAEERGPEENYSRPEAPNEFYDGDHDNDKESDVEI

[10] = organism: Homo sapiens; experiment: Inhibition of HDAC in human HeLa-S3 cells lysates assessed as remaining enzyme activity at 1.5 x 10^-6 M pre-incubated for 15 mins before HDAC-Glo I/II substrate addition and measured after 30 mins post substrate addition; type: cell-free
[11] = organism: Homo sapiens; experiment: Inhibition of HDAC in human HeLa-S3 cells lysates assessed as remaining enzyme activity at 6 x 10^-6 M pre-incubated for 15 mins before HDAC-Glo I/II substrate addition and measured after 30 mins post substrate addition; type: cell-free

inhibition [1] | inhibition [2] | inhibition [3] | Activity [4] | Activity [5] | Activity [9] | SMILES | Activity [6] | Activity [7] | Activity [8] | Activity [10] | Activity [11]
Dose-dependent effect | Active | Active |  |  |  | O=C(CCCC(CCC(=O)Nc1ccccc1)Cc1ccccc1)NO (stereo unspecified) |  |  |  |  | 
 |  |  | 81 to 84% | 83% | 83% | CCCCC(CCCC(=O)NO)CCC(=O)Nc1ccccc1 (stereo unspecified) | 66% | 101% | 23% | 88% | 42%
